We go through 38 molecules from ChEMBL document CHEMBL4699639, “Discovery of Novel 2-Aniline-1,4-naphthoquinones as Potential New Drug Treatment for Leber's Hereditary Optic Neuropathy (LHON)” (J Med Chem, 2020).

A short description of series [1]: Suppression of rotenone-induced ATP depletion in human HepG2 cells assessed as rescue of ATP level incubated for 2 hrs by Celltiter-Glo assay relative to control. The format is functional. Also noted: concentration or dose not given beside the values. The essentials: (§1)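 HepG2 cells seeded 10×10^3 per well in 1 g/L glucose, 2% FBS medium the day before. Switched to glucose- and FBS-free medium containing 10 µM rotenone, with compound added at the same time, 2 h at 37 °C. ATP read by CellTiter-Glo luminescence, normalized to DMSO cells without rotenone. Mean ± SEM of ≥3 independent runs. Complex III inhibitors, where used, at 50 nM.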

The test system of series [2] is SH-SY5Y. The experiment in a line: Cytotoxicity against human SH-SY5Y cells assessed as reduction in cell viability at 25 uM incubated for 24 hrs by Celltiter-blue assay. The format is cell-based. The procedure, abridged:
(§2)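 HepG2 or SH-SY5Y seeded 10×10^3 per well the day before in 1 g/L glucose medium with 2% FBS. Medium replaced with fresh 2% FBS, 1 g/L glucose medium containing compound (25 µM) for 24 h at 37 °C. CellTiter-Blue added for 4 h, fluorescence read at 560/590 nm. Viability given as % of vehicle/untreated cells. Mean ± SEM of ≥3 independent runs.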
For orientation: Alamar Blue is a resazurin reagent that responds to reducing activity.

The nature of series [3]: Cytotoxicity against human HepG2 cells assessed as cell viability at 25 uM incubated for 24 hrs by Celltiter-blue assay relative to control. It counts as cell-based. To be noted: read-out: Activity. The procedure, abridged: as §2
Series [4] deals with NAD(P)H dehydrogenase [quinone] 1 (Homo sapiens) (UniProt P15559). Nature of the series: Substrate activity at recombinant NQO1 (unknown origin) assessed as reduction in NADH level at 20 uM measured for 6 mins by microplate reader analysis.
NAD(P)H dehydrogenase [quinone] 1 (Homo sapiens), sequence (P15559 whole entry): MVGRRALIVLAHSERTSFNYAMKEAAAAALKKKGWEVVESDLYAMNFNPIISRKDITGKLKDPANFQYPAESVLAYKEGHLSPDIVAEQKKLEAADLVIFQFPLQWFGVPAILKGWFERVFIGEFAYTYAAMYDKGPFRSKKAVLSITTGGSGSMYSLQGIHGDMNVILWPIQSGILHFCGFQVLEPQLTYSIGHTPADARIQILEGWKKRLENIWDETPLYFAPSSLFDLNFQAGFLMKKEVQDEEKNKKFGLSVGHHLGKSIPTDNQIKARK
Series [5] concerns HepG2. The experiment in a line: Suppression of rotenone-induced ATP depletion in human HepG2 cells assessed as increase in rescue of ATP level at 1 uM incubated for 2 hrs by Celltiter-Glo assay. The format is functional, cell-based. The procedure, abridged:
as §1
(In general: Cellular ATP, detected with luciferase, serves as a proxy for viable cell number.)

Series [6] relates to SH-SY5Y. The experiment in a line: Cytotoxicity against human SH-SY5Y cells assessed as reduction in cell viability by WST-1 assay. It counts as cell-based. For orientation: Tetrazolium assays rely on reduction of a dye to a coloured formazan, in cell work by metabolically active cells.
Series [7] can be described thus: Cytotoxicity against […] assessed as reduction in cell viability by WST-1 assay. It counts as cell-based. To be noted: r28.
The target in series [8] is NAD(P)H dehydrogenase [quinone] 1 (Homo sapiens) (UniProt P15559). The experiment in a line: Substrate activity at NQO1 in human HepG2 cells assessed as reduction in cell viability in presence of NQO1 inhibitor dicoumarol by WST-1 assay. The format is cell-based.
In series [9] the test system is HepG2. Nature of the series: Cytotoxicity against human HepG2 cells assessed as cell reduction in cell viability at 25 uM incubated for 24 hrs by Celltiter-blue assay. The format is cell-based. To be noted: hepg2, 24 h. The essentials:
as §2

The target in series [10] is NAD(P)H dehydrogenase [quinone] 1 (Homo sapiens) (UniProt P15559). The experiment in a line: Substrate activity at NQO1 in human HepG2 cells assessed as reduction in cell viability by WST-1 assay. It counts as cell-based.
Series [11] in a line: Suppression of rotenone-induced ATP depletion in human HepG2 cells assessed as rescue of ATP level at 5 uM incubated for 2 hrs by Celltiter-Glo assay relative to control. It counts as functional. The essentials:
as §1

In series [12] the test system is SH-SY5Y. Nature of the series: Cytotoxicity against human SH-SY5Y cells assessed as reduction in cell viability incubated for 24 hrs by Celltiter-blue assay. The format is cell-based.
Series [13] has as its system HepG2. Nature of the series: Cytotoxicity against human HepG2 cells assessed as reduction in cell viability incubated for 24 hrs by Celltiter-blue assay. It counts as cell-based. To be noted: HepG2, 24 h.
Series [14] is described as follows: Suppression of rotenone-induced ATP depletion in human HepG2 cells incubated for 2 hrs by Celltiter-Glo assay. It counts as functional, cell-based. To be noted: HepG2, 2 h. The procedure, abridged:
as §1

Series [15] relates to HepG2. The experiment in a line: Suppression of rotenone-induced ATP depletion in human HepG2 cells assessed as increase in rescue of ATP level at 0.1 to 1 uM incubated for 2 hrs by Celltiter-Glo assay. It counts as functional, cell-based. To be noted: dose microM 0.1-1, time 2.0 hrs. The procedure, abridged: as §1

The term IC50 denotes the midpoint of a concentration-inhibition curve. Broadly, the EC50 is the midpoint of the concentration-response curve.

Molecules are shown by their SMILES. Calls of active or inactive are those of the source. No cut-off for these calls is given here. A value given as a limit tells only on which side of the number the result lay.

Consider `O=C1C=C(Nc2ccc(F)c(C(F)(F)F)c2)C(=O)c2ccccc21`, for which the Activity in series [1] was 54.5%; in the series on SH-SY5Y [2], “Non-Toxic”. In series [3], the viability at 24 h, 25 µM is 35.6%.

As for `CNC1=C(Nc2ccc(F)c(C(F)(F)F)c2)C(=O)c2ccccc2C1=O`, the Activity in series [1] was 14.7%; in the series with SH-SY5Y [2] it was “Non-Toxic”. For the same molecule, the viability at 24 h, 25 µM in [3] is 95.8%. Also, the result in series [4] was inactive.

Turning to `CCNC1=C(Nc2ccccc2)C(=O)c2ccccc2C1=O`, the outcome with HepG2 [5] was Active. The Activity result in the series with SH-SY5Y [2] was “Non-Toxic”.

For `CCSC1=C(Nc2cccc(C(F)(F)F)c2)C(=O)c2ccccc2C1=O`, the Activity entry in the series with SH-SY5Y [6] is given as “Non-Toxic”; in [7] it was “Non-Toxic”; with HepG2 [9], “Toxic”; in the series on SH-SY5Y [2], “Toxic”. For the same molecule, the result (with HepG2 [5]; in [10]) was Active. In addition, the outcome in series [8] was inactive.

Regarding `COC1=C(Nc2cc(C(F)(F)F)ccc2F)C(=O)c2ccccc2C1=O`, the Activity result (with SH-SY5Y [6]; in series [7]; with SH-SY5Y [2]) was “Non-Toxic” each time. The outcome (in the series on HepG2 [5]; in [10]) was Active. Further, in [8], the outcome was inactive.

With `COC(=O)c1ccc(NC2=C(Cl)C(=O)c3ccccc3C2=O)cc1`, the Activity result is “Toxic” with HepG2 [9], “Toxic” with SH-SY5Y [2] and 70% in series [11].

In the case of `O=C1C(Cl)=C(NCCc2cccc(C(F)(F)F)c2)C(=O)c2ccccc21`, in the series on HepG2 [5], the outcome was Active.

As for `O=C1C(Cl)=C(NCc2ccccc2)C(=O)c2ccccc21`, the outcome with HepG2 [5] was Active. Also, the Activity entry is “Toxic” in the series with SH-SY5Y [2] and 70% in series [11].

As to `O=C1C(Cl)=C(NCc2cccc(C(F)(F)F)c2)C(=O)c2ccccc21`, in the series with HepG2 [5], the outcome was Active.

Turning to `O=C1C(Cl)=C(NCCc2ccccc2)C(=O)c2ccccc21`, in the series with HepG2 [5], the outcome was Active.

As to `CC1=C(CCCCCCCCCCO)C(=O)c2ccccc2C1=O`, the outcome in the series on HepG2 [5] was inactive.

Take `CCCCNC1=C(Cl)C(=O)c2ccccc2C1=O`: the Activity entry is recorded as “Toxic” with SH-SY5Y [2] and 70% in series [11].

For the molecule `CC1=C(CCCC(=O)NCCc2ccc(O)cc2)C(=O)c2ccccc2C1=O`, the IC50 in the series on SH-SY5Y [12] is 76 µM; with HepG2 [13] it was above 100 µM. The concentration giving a half-maximal response (EC50) in series [14] came out at 0.8 µM. Further, in the series on HepG2 [15], the outcome was Active. Moreover, the result in series [4] was inactive.

`CC1=C(SC(C)(C)C)C(=O)c2ccccc2C1=O`: the figures for the Activity result (with SH-SY5Y [2]; in series [11]) were “Toxic” and 70%, respectively.

For the molecule `O=C1C=C(NCCc2ccccc2)C(=O)c2ccccc21`, the Activity result in the series on SH-SY5Y [2] is listed as “Toxic”.

Regarding `O=C(OC1=C(c2ccccc2)C(=O)c2ccccc2C1=O)c1cccc([N+](=O)[O-])c1`, in the series on SH-SY5Y [2], the Activity entry is reported as “Toxic”.

Consider `CNC1=C(Nc2ccccc2)C(=O)c2ccccc2C1=O`, for which the Activity result in the series on SH-SY5Y [2] was “Non-Toxic”. Also, in series [4], the result was inactive.

Take `CCOC1=C(Nc2ccccc2)C(=O)c2ccccc2C1=O`: the result with HepG2 [5] was inactive. For the same molecule, the Activity result in the series on SH-SY5Y [2] is reported as “Non-Toxic”.

For the molecule `CCCCC1=C(C)C(=O)c2ccccc2C1=O`, the Activity result in the series with SH-SY5Y [2] was “Toxic”.

On to `O=C1C(Br)=C(NCCc2ccccn2)C(=O)c2ccccc21`, for which, in the series on SH-SY5Y [2], the Activity entry is “Toxic”.

With `O=C1C=C(NCCCCO)C(=O)c2ccccc21`, the Activity result in the series on SH-SY5Y [2] is “Toxic”.

Take `COC1=C(Nc2ccccc2)C(=O)c2ccccc2C1=O`: the outcome with HepG2 [5] was inactive. Moreover, the Activity entry with SH-SY5Y [2] is recorded as “Non-Toxic”.

On to `CSC1=C(Nc2cccc(C(F)(F)F)c2)C(=O)c2ccccc2C1=O`, for which, in the series on SH-SY5Y [2], the Activity entry is recorded as “Non-Toxic”.

For the molecule `O=C1C(Nc2cccc(C(F)(F)F)c2)=C(SC(F)(F)F)C(=O)c2ccccc21`, the result in the series on HepG2 [5] was Active. Further, the Activity result in the series with HepG2 [9] and in the series on SH-SY5Y [2] was “Toxic” each time.

Consider `COC1=C(Nc2cccc(C(F)(F)F)c2)C(=O)c2ccccc2C1=O`, for which the Activity entry with SH-SY5Y [6] was “Non-Toxic”; in [7], “Non-Toxic”; with SH-SY5Y [2], “Non-Toxic”; in series [11], 70%. In addition, the outcome (in the series on HepG2 [5]; in series [10]) was Active. In addition, the outcome in series [8] was inactive.

For the molecule `CC(C)OC1=C(Nc2ccccc2)C(=O)c2ccccc2C1=O`, in the series with HepG2 [5], the outcome was inactive.

In the case of `CN(C)C1=C(Nc2ccccc2)C(=O)c2ccccc2C1=O`, the result with HepG2 [5] was Active.

Turning to `O=C1C(Cl)=C(Nc2ccc(Nc3ccccc3)cc2)C(=O)c2ccccc21`, the Activity entry with HepG2 [9] and in the series on SH-SY5Y [2] was “Toxic” throughout.

Consider `O=C1C(Nc2ccccc2)=C(Oc2ccccc2)C(=O)c2ccccc21`, for which the result in the series with HepG2 [5] was inactive.

Consider `CSC1=C(Nc2cc(C(F)(F)F)ccc2F)C(=O)c2ccccc2C1=O`, for which the outcome in the series with HepG2 [5] was Active. In addition, the Activity entry in the series with SH-SY5Y [2] is recorded as “Non-Toxic”.

As to `O=C1C(Cl)=C(Nc2ccccc2)C(=O)c2ccccc21`, the result in the series on HepG2 [5] was Active.

On to `O=C1C(Nc2ccc(F)c(C(F)(F)F)c2)=C(SC(F)(F)F)C(=O)c2ccccc21`, for which the Activity entry with SH-SY5Y [6] is reported as “Non-Toxic”; in series [7], “Non-Toxic”; in series [1], 58.6%; with HepG2 [9] it was “Toxic”; in the series on SH-SY5Y [2], “Toxic”. Also, the outcome (in the series on HepG2 [5]; in series [4]; in series [10]) was Active. Further, the result in [8] was inactive. The viability at 24 h, 25 µM in series [3] was determined as 65.8%.

Regarding `O=C1C(Cl)=C(Nc2ccc(F)c(C(F)(F)F)c2)C(=O)c2ccccc21`, the Activity in [1] came out at 40.3%. Moreover, in series [3], the viability at 24 h, 25 µM stood at 65.8%.

Consider `CC(C)SC1=C(Nc2cccc(C(F)(F)F)c2)C(=O)c2ccccc2C1=O`, for which the result in the series on HepG2 [5] was Active. Moreover, the Activity result in the series on HepG2 [9] and in the series with SH-SY5Y [2] was “Toxic” in each case.

Regarding `O=C1C(Cl)=C(Nc2cccc(C(F)(F)F)c2)C(=O)c2ccccc21`, the result with HepG2 [5] was Active. Further, the Activity entry in the series on HepG2 [9] and in the series on SH-SY5Y [2] was “Toxic” in each case.

Regarding `CC1=C(Sc2ccccc2)C(=O)c2ccccc2C1=O`, the Activity entry in the series on SH-SY5Y [2] is recorded as “Toxic”; in [11], 70%.

For `O=C1C(Cl)=C(Nc2cccc(O)c2)C(=O)c2ccccc21`, the Activity result (in the series on SH-SY5Y [6]; in series [7]) was “Non-Toxic” throughout. Further, the result in [8] was inactive. Besides, the outcome in [10] was Active.

Regarding `O=C1C=C(NCc2ccccc2)C(=O)c2ccccc21`, in the series on HepG2 [5], the result was Active. For the same molecule, the Activity entry with SH-SY5Y [2] is listed as “Toxic”.
